Results: ChEMBL document CHEMBL1914430, “Synthesis of some new 1,3,5-trisubstituted pyrazolines bearing benzene sulfonamide as anticancer and anti-inflammatory agents” (Bioorg Med Chem Lett, 2011)

Experiments:
Type in all cases: functional
MOLT-4 = assay: Anticancer activity against human MOLT4 cells after 48 hrs; conditions: MOLT-4, 48 h
Outline: (§1)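 NCI 60-line panel protocol with a 48 h incubation. Per line: GI50 = concentration giving 50% decrease in net cell growth; TGI = total growth inhibition; LC50 = net 50% loss of initial cells. When the level was not reached or was exceeded, the value is given as greater or less than the highest or lowest concentration tested.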

MDA-MB-435 = assay: Anticancer activity against human MDA-MB-435 cells after 48 hrs; conditions: MDA-MB-435, 48 h; for CC50: read-out: LC50 (the source's name)
Outline: (§2)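 NCI Drug Evaluation Branch 60-cell-line screen across leukemia, melanoma, lung, colon, CNS, ovarian, renal, prostate and breast panels. The incubation period is 48 h. Parameters are derived from dose–response data: GI50 is the concentration giving 50% decrease in net growth, TGI is total growth inhibition, and LC50 is net 50% loss of initial cells. Values beyond the tested range are reported as greater or less than the maximum or minimum concentration.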

M14 = assay: Anticancer activity against human M14 cells after 48 hrs; conditions: M14, 48 h; for CC50: read-out: LC50 (the source's name); outline: as §2
NCI-H226 = assay: Anticancer activity against human NCI-H226 cells after 48 hrs; conditions: NCI-H226, 48 h; for CC50: read-out: LC50 (the source's name); outline: as §1
ACHN = assay: Anticancer activity against human ACHN cells after 48 hrs; conditions: for CC50: read-out: LC50 (the source's name); outline: as §2

| SMILES | GI50 (MOLT-4) [µM] | LC50 (MOLT-4) [µM] | TGI (MOLT-4) [µM] | GI50 (MDA-MB-435) [µM] | TGI (MDA-MB-435) [µM] | CC50 (MDA-MB-435) [µM] | GI50 (M14) [nM] | TGI (M14) [µM] | CC50 (M14) [µM] | GI50 (NCI-H226) [µM] | TGI (NCI-H226) [µM] | CC50 (NCI-H226) [µM] | GI50 (ACHN) [µM] | TGI (ACHN) [µM] | CC50 (ACHN) [µM] |
| --- | --- | --- | --- | --- | --- | --- | --- | --- | --- | --- | --- | --- | --- | --- | --- |
| Cc1cc(O)c(C2=NN(c3ccc(S(N)(=O)=O)cc3)C(/C=C/c3ccccc3)C2)cc1Cl (stereo not given) | 17.7 | > 100 | 73.7 | 8.87 | 24 | 59.5 | 6160 | 19.3 | 44.2 | 5.21 | 19.2 | 51.8 | 5.27 | 21.9 | 67.2 |
| COc1ccc(C2CC(c3cc(Cl)c(C)cc3O)=NN2c2ccc(S(N)(=O)=O)cc2)cc1OC (stereo not given) | 5.29 | > 100 | > 100 | 3.97 | 24 | > 100 | 2610 | 7.26 | 38.3 | 5.62 | 23.1 | 86.4 | 3.15 | 12.2 | > 100 |
| Cc1cc(O)c(C2=NN(c3ccc(S(N)(=O)=O)cc3)C(c3ccccc3O)C2)cc1Cl (stereo not given) | 4.74 | > 100 | 34.4 | 2.04 | 4.49 | 9.88 | 1760 | 3.4 | 6.56 | 2.21 | 7.55 | 86.5 | 3.13 | 11.2 | 33.4 |
| Cc1cc(O)c(C2=NN(c3ccc(S(N)(=O)=O)cc3)C(c3ccccc3Cl)C2)cc1Cl (stereo not given) | 4.04 | > 100 | > 100 | 1.85 | 3.92 | 8.32 | 1850 | 3.43 | 6.39 | 3.03 | 9.44 | > 100 | 3.34 | 11 | 34.3 |
